For test [1], the target named is Sodium-dependent noradrenaline transporter (Homo sapiens, UniProt P23975). Description: Displacement of [3H]-dopamine from human NET expressed in African green monkey COS7 cells after 10 mins. In kind it is cell-based, COS-7. An outline of the steps:
(§1)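 COS7 cells transiently transfected with human SERT, NET or DAT, assayed 40–48 h later. 30 min preincubation with compound in PBS pH 7.4 plus 0.1 mM CaCl2, 0.5 mM MgCl2; ascorbic acid 1 mM added for NET/DAT. Substrate 50 nM final: [3H]serotonin for SERT, [3H]dopamine for NET/DAT.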

A short description of test [2]: Displacement of [3H]MLA from rat/mouse alpha7 nAChR/5HT3A expressed in tsA201 cells. In kind it is cell-based. An outline of the steps: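 [3H]MLA binding on membranes from tsA201 cells transiently expressing a chimera of rat α7 amino-terminal domain and murine 5-HT3A ion-channel domain. Ki from IC50 via Cheng–Prusoff; 3–5 experiments in duplicate.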
The target in test [3] is Sodium-dependent dopamine transporter (Homo sapiens, UniProt Q01959). The test can be described thus: Displacement of [3H]-dopamine from human DAT expressed in African green monkey COS7 cells after 10 mins. The format is cell-based, COS-7. An outline of the steps: as §1
In general terms: Displacement assays read how much labelled ligand stays bound in the presence of the test substance.

The target of test [4] is Sodium-dependent serotonin transporter (Homo sapiens, UniProt P31645). Description: Displacement of [3H]-serotonin from human SERT expressed in African green monkey COS7 cells after 10 mins. In kind it is cell-based, COS-7. In short, it runs like this:
as §1

Test [5] addresses Neuronal acetylcholine receptor; alpha4/beta4 (Rattus norvegicus, UniProt P09483+P12392). The test can be described thus: Displacement of [3H]epibatidine from rat alpha4/beta4 nAChR expressed in HEK293 cells. The format is cell-based. In short, it runs like this:
(§2)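 Membranes from HEK293 cells stably expressing rat α4β2, α3β4 or α4β4; [3H]epibatidine competition binding. IC50 converted to Ki by Cheng–Prusoff. Means of 3–5 experiments in duplicate.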

For test [6], the species on record is Rattus norvegicus. The test can be described thus: Selectivity ratio of Ki for rat alpha4/beta4 nAChR to Ki for rat alpha4/beta2 nAChR.
In test [7] the target is Nicotinic acetylcholine receptor alpha-4/beta-2 (Mus musculus, UniProt Q8R493+Q9ERK7). The test can be described thus: Antagonist activity at mouse alpha4/beta2 nAChR expressed in HEK293 cells assessed as inhibition of (S)-nicotine-induced activity by FLIPR membrane potential blue assay. The format is cell-based. An outline of the steps: (§3)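 Mouse α4β2 in stably transfected HEK293T cells and rat α3β4 in stable HEK293 cells; FLIPR Membrane Potential Blue read-out. (S)-Nicotine agonist at EC70–EC80: 1 μM for α4β2, 3 μM for α3β4. Functional IC50 from 3–5 experiments in duplicate.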

The test system of a further test is Mus musculus. Description: Antidepressant like activity in mouse at 30 mg/kg, sc administered 20 mins before test measured for 6 mins by forced swimming test. The format is functional, organism-based. Also on record: dose 30 mg/kg. An outline of the steps: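 Mice, n = 7–8, placed singly in a 16 cm beaker holding 20 cm of water at 23.5–24.5 °C. Compound in 0.9% saline given sc at 10 mL/kg 20 min before testing. Swim distance tracked by camera over 6 min, with the first minute excluded. Analysed by one-way ANOVA with planned comparisons.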

In test [8] the target is T1, Neuronal acetylcholine receptor; alpha3/beta4 (Rattus norvegicus, UniProt P04757+P12392). Description: Antagonist activity at rat alpha3/beta4 nAChR expressed in HEK293 cells assessed as inhibition of (S)-nicotine-induced activity by FLIPR membrane potential blue assay. In kind it is cell-based. In short, it runs like this:
as §3

The target in test [9] is T1, Neuronal acetylcholine receptor; alpha3/beta4. Description: Displacement of [3H]epibatidine from rat alpha3/beta4 nAChR expressed in HEK293 cells. In kind it is cell-based. In short, it runs like this:
as §2

The species entered for test [10] is Rattus norvegicus. The test can be described thus: Selectivity ratio of Ki for rat alpha3/beta4 nAChR to Ki for rat alpha4/beta2 nAChR.
Test [11] addresses Neuronal acetylcholine receptor; alpha4/beta2 (Rattus norvegicus, UniProt P09483+P12390). The test can be described thus: (§4) Displacement of [3H]epibatidine from rat alpha4/beta2 nAChR expressed in HEK293 cells. In kind it is cell-based. An outline of the steps:
as §2

Test [12] has as its target Neuronal acetylcholine receptor; alpha4/beta2 (Rattus norvegicus) (UniProt P09483+P12390). Described as §4. The format is cell-based. An outline of the steps: as §2
A short description of test [13]: Selectivity ratio of Ki for rat/mouse alpha7 nAChR/5HT3A to Ki for rat alpha4/beta2 nAChR.
Test [14] addresses Neuronal acetylcholine receptor subunit alpha-7 (Homo sapiens, UniProt P36544). Description: Displacement of [3H]cytisine from alpha7 nAChR (unknown origin).
The target of test [15] is Neuronal acetylcholine receptor; alpha4/beta2 (Homo sapiens, UniProt P17787+P43681). The test can be described thus: Displacement of [3H]cytisine from alpha4/beta2 nAChR (unknown origin). The format is protein-complex assay.

The source made the active and inactive calls. The rule behind the calls is not given here.

Chain of Neuronal acetylcholine receptor; alpha4/beta4 (P09483 whole entry): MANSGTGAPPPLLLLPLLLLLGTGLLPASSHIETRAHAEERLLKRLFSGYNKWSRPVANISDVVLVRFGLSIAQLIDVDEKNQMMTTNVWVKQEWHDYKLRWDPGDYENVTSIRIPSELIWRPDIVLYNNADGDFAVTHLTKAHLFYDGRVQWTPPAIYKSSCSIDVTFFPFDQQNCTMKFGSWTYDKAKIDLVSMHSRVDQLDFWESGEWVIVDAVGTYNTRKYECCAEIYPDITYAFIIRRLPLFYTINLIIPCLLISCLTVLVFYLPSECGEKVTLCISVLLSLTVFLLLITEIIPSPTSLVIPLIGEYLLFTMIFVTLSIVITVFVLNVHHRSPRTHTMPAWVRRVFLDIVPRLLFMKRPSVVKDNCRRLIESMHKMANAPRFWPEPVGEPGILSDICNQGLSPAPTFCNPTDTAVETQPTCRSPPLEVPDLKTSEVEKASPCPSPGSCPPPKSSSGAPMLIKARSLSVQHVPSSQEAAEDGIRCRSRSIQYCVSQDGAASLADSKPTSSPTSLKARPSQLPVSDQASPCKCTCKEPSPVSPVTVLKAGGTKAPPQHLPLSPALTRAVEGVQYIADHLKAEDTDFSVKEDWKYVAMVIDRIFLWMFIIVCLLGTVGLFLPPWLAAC
Chain of Neuronal acetylcholine receptor; alpha4/beta4 (P12392 whole entry): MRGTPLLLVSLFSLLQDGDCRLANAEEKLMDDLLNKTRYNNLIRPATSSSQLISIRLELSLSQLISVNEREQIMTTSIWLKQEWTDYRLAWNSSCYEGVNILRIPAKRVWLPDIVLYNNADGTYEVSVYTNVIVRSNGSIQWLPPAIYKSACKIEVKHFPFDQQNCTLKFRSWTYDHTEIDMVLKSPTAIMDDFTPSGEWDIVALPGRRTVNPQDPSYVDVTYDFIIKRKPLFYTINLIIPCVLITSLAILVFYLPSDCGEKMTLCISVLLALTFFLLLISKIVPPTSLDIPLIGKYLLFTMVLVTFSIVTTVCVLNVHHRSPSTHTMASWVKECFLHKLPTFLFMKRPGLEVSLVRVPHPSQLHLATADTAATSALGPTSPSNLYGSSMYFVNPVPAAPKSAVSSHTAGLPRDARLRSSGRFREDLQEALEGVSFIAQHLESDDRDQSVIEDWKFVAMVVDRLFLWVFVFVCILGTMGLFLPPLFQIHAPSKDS
Chain of Neuronal acetylcholine receptor; alpha4/beta2 (Rattus norvegicus, UniProt P09483+P12390) (P09483 whole entry): as the sequence (P09483 whole entry) above
Chain of Neuronal acetylcholine receptor; alpha4/beta2 (Rattus norvegicus, UniProt P09483+P12390) (P12390 whole entry): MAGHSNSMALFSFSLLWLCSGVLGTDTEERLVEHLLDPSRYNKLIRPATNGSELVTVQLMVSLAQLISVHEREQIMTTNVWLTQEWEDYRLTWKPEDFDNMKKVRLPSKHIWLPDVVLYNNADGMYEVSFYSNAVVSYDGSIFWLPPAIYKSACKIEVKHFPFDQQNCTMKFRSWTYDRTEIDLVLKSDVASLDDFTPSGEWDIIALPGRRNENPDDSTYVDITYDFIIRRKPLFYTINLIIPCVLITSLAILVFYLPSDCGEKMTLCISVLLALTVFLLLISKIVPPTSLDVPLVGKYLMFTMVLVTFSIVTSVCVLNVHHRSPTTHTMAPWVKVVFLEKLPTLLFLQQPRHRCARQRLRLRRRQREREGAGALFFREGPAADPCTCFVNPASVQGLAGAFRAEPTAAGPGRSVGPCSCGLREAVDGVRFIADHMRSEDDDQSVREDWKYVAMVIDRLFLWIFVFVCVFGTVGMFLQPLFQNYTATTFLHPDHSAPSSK
Chain of Nicotinic acetylcholine receptor alpha-4/beta-2 (Q9ERK7 whole entry): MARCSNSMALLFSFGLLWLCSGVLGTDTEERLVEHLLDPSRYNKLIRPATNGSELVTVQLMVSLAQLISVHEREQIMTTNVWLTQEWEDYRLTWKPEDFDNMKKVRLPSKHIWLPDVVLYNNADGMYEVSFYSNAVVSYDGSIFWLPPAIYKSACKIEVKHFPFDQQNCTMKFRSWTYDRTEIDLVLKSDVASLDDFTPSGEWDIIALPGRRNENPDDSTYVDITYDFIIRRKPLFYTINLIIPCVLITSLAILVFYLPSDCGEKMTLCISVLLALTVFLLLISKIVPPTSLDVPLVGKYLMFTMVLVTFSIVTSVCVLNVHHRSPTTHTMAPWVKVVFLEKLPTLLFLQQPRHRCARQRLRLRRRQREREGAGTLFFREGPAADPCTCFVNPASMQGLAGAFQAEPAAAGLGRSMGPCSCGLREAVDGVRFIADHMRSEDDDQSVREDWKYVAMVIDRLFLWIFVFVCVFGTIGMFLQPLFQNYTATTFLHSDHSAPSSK
Chain of Nicotinic acetylcholine receptor alpha-4/beta-2 (Q8R493 whole entry): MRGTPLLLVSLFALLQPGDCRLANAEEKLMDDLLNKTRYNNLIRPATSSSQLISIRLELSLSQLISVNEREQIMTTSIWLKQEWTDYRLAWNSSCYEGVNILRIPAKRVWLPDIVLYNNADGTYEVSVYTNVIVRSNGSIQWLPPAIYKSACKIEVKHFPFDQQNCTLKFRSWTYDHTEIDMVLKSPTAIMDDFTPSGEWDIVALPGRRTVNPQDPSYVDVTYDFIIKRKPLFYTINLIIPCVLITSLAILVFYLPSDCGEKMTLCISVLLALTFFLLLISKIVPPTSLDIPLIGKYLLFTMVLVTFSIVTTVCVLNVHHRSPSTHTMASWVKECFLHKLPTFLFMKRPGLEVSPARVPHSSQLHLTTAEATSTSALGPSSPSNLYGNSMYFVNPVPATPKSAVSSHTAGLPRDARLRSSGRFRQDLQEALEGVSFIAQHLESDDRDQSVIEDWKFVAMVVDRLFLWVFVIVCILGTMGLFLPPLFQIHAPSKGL
T1 sequence (P04757 whole entry): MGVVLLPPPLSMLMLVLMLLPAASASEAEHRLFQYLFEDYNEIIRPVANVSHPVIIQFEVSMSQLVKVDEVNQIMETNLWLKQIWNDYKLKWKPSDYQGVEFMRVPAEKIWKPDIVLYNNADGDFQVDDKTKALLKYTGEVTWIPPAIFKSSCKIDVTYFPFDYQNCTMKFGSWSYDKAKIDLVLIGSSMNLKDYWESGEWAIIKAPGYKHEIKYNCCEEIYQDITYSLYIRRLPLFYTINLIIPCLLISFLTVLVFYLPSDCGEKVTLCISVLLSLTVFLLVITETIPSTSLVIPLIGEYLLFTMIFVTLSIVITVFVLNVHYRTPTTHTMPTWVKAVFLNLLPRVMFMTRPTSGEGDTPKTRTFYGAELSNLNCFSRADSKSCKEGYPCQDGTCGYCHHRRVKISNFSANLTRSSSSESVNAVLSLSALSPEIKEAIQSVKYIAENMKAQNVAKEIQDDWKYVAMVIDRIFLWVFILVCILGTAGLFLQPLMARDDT
T1 sequence (P12392 whole entry): as the sequence (P12392 whole entry) above
Chain of Neuronal acetylcholine receptor subunit alpha-7 (P36544 whole entry): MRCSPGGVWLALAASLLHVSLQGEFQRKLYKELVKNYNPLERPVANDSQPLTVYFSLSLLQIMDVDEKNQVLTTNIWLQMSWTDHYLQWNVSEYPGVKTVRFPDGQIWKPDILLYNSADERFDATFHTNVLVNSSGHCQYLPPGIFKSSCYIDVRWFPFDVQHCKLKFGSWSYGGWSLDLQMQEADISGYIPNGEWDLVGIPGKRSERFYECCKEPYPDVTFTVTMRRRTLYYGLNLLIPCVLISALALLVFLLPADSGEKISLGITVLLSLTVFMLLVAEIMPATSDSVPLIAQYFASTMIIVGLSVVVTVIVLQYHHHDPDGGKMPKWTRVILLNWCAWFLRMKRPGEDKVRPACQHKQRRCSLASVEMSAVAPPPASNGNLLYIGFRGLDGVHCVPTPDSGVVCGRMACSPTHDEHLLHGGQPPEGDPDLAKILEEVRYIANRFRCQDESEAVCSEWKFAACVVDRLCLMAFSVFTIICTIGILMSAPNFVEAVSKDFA
Chain of Neuronal acetylcholine receptor; alpha4/beta2 (Homo sapiens, UniProt P17787+P43681) (P17787 whole entry): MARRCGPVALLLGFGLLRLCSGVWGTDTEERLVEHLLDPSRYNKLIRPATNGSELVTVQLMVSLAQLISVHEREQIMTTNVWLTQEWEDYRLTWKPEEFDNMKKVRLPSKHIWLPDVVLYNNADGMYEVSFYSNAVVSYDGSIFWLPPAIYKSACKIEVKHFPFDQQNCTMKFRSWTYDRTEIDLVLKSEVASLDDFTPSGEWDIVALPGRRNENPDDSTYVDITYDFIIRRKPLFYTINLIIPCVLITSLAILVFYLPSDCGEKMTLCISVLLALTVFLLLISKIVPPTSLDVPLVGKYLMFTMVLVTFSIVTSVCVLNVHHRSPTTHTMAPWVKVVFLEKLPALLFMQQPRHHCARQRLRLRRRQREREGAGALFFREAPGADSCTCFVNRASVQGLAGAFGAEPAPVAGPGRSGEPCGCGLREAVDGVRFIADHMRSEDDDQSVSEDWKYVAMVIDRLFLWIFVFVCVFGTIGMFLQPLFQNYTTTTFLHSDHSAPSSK
Chain of Neuronal acetylcholine receptor; alpha4/beta2 (Homo sapiens, UniProt P17787+P43681) (P43681 whole entry): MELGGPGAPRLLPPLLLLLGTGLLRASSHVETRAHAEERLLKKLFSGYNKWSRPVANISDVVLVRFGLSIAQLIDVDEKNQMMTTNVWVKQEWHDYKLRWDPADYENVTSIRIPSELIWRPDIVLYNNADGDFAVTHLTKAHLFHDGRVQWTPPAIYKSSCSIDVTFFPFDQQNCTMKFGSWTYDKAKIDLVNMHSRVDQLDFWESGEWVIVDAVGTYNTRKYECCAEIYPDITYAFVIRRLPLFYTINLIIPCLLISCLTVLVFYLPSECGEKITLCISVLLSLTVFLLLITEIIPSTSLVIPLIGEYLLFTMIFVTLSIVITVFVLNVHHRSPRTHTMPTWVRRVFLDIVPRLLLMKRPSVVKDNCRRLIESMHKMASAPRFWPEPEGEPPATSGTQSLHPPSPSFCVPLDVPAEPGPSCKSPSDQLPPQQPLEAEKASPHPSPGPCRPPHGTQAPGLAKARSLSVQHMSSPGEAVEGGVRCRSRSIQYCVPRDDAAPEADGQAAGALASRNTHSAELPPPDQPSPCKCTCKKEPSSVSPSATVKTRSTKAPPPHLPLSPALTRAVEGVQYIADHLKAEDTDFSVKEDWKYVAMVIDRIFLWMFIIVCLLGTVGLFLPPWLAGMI

In general, Ki refers to a measure of affinity in units of concentration, obtained from inhibition or displacement. The IC50 is the concentration needed to halve the response being measured. `COc1cc2c(cc1OC)CN(C)CC2`: the Ki in [1] is 129 µM; in test [2] it was over 500 µM; in [3] it was over 10000 µM; in test [4] it was 46.7 µM; in [5], 300 µM; in [9] it was 300 µM. Besides, the affinity in [11], expressed as Ki, was 0.87 µM. Further, the Ratio Ki (in the test listed under Rattus norvegicus [6]; in the test listed under Rattus norvegicus [10]; in [13]) was over 300 each time. Besides, the IC50 in [7] was 12 µM; in test [8], 100 µM. Further, the result in the test on Mus musculus was Active. For the same molecule, the inhibition entry in test [12] is “Dose-dependent effect”.
As for `CN1CCc2cc3c(cc2C1)OCO3`, the inhibition constant Ki came to 500 µM in test [2], 50 µM in test [5], 300 µM in [9] and 1.7 µM in test [11]. Also, the IC50 in [7] was 2.6 µM; in test [8], 300 µM. For the same molecule, in test [12], the inhibition entry was “Dose-dependent effect”.
Consider `CCCCC1c2cc(OC)c(OC)cc2CCN1C` (stereo unspecified), for which the IC50 in [7] is over 300 µM. Besides, affinity in [11] was put at a Ki of 30 µM.
`CO[C@H]1CC=C2CCN3CCC4=C(CC(=O)OC4)[C@]23C1`: the affinity in [14], expressed as Ki, was 10.5 µM.
In the case of `COc1cc2c(cc1O)CCN(C)C2`, the Ki in [2] is over 500 µM; in [5] it was 100 µM; in test [9], 300 µM; in [11] it was 10 µM. The values for the IC50 in test [7] and in [8] were 33 µM and 1000 µM, respectively. For the same molecule, in test [12], the inhibition result was “Dose-dependent effect”.
For `CCC1c2cc(OC)c(OC)cc2CCN1C` (stereo unspecified), the IC50 in [7] is over 300 µM. The Ki in test [11] came to 300 µM.
Regarding `COc1cc2c(cc1OC)C(C1CCCCC1)N(C)CC2` (stereo unspecified), the IC50 in test [7] is over 300 µM. Moreover, affinity in test [11] was put at a Ki of 300 µM.
Regarding `COc1cc2c(cc1OC)C(c1ccccc1)N(C)CC2` (stereo unspecified), the IC50 in test [7] is over 300 µM. In addition, the inhibition constant (Ki) in test [11] came to 100 µM.
Taken in the same sequence, the figures for `COc1cccc(C2c3cc(OC)c(OC)cc3CCN2C)c1` (stereo unspecified) were over 300 µM and 300 µM.
Taken in the same sequence, the figures for `COc1ccc(C2c3cc(OC)c(OC)cc3CCN2C)cc1OC` (stereo unspecified) were over 300 µM and over 300 µM.
In the case of `CN1CCc2cc(O)c(O)cc2C1`, the Ki in test [2] is over 500 µM; in test [5] it was 100 µM; in [9], 100 µM; in test [11] it was 6.8 µM. Also, the results for the IC50 in test [7] and in test [8] were 16 µM and over 1000 µM, respectively. Moreover, the inhibition result in [12] is “Dose-dependent effect”.
In the case of `COc1cc2c(cc1O)CN(C)CC2`, the Ki in [2] is over 500 µM; in test [5], 100 µM; in test [9], 300 µM; in test [11] it was 1.7 µM. Further, the concentration for half-maximal inhibition (IC50) in test [7] is 4.4 µM; in test [8] it was over 1000 µM. Moreover, the inhibition result in test [12] was “Dose-dependent effect”.
With `COc1cc2c(cc1OC)C1CCCN1CC2` (racemic), the inhibitory constant (Ki) was over 500 µM in test [2], 100 µM in test [5], 300 µM in test [9] and 5.5 µM in test [11]. For the same molecule, the IC50 turned out to be 31 µM in test [7] and 100 µM in test [8]. For the same molecule, the inhibition entry in [12] is “Dose-dependent effect”.
Turning to `c1c2c(cc3c1OCO3)C1CCCN1CC2` (racemic), the Ki in test [5] amounted to 21 µM; in test [9], 100 µM; in test [11], 0.55 µM. The half-inhibitory concentration (IC50) in test [7] was determined as 3.3 µM; in test [8], 100 µM. The inhibition entry in [12] is “Dose-dependent effect”.
For `COc1cc2c(cc1O)CCN1CCCC21` (racemic), the inhibition constant (Ki) in [2] is 500 µM; in test [5], 100 µM; in test [9] it was 300 µM; in [11] it was 100 µM. The IC50 in test [7] came out at 50 µM; in [8], 300 µM. In addition, in test [12], the inhibition result is “Dose-dependent effect”.
`COc1cc2c(cc1O)C1CCCN1CC2` (racemic): the inhibition constant (Ki) in test [2] stood at 300 µM; in test [5], 100 µM; in test [9], 100 µM; in [11], 3.4 µM. For the same molecule, the IC50 in test [7] stood at 23 µM; in test [8], 300 µM. In addition, in test [12], the inhibition result is “Dose-dependent effect”.
As to `Oc1cc2c(cc1O)C1CCCN1CC2` (racemic), the Ki in test [2] was determined as 300 µM; in [5] it was 50 µM; in [9], 100 µM; in test [11], 11 µM. Also, the IC50 in [7] amounted to 100 µM; in [8], 1000 µM. The inhibition result in test [12] is “Dose-dependent effect”.
In the case of `COc1cc2c(cc1OC)[C@]13CCCC[C@H]1CCN3CC2` (relative stereo), the Ki in [2] was determined as 30 µM; in [5], 100 µM; in [9], 100 µM; in test [11] it was 100 µM. For the same molecule, the IC50 in test [7] was found to be 31 µM; in [8], 50 µM. In [12], the inhibition result was “Dose-dependent effect”.
Turning to `c1c2c(cc3c1OCO3)[C@]13CCCC[C@H]1CCN3CC2` (relative stereo), the inhibitory constant (Ki) in test [2] stood at 18 µM; in test [5] it was 50 µM; in [9], 30 µM; in test [11] it was 7.3 µM. In addition, the results for the IC50 in [7] and in test [8] were 9.2 µM and 50 µM, respectively. The inhibition entry in test [12] was “Dose-dependent effect”.
Consider `COc1cc2c(cc1O)CCN1CC[C@@H]3CCCC[C@@]231` (relative stereo), for which the Ki in [2] stood at 20 µM; in [5], 50 µM; in test [9], 100 µM; in test [11], 8.5 µM. For the same molecule, the IC50 was 2.3 µM in test [7] and 50 µM in [8]. Moreover, the inhibition entry in test [12] is “Dose-dependent effect”.
Consider `COc1cc2c(cc1O)[C@]13CCCC[C@H]1CCN3CC2` (relative stereo), for which the inhibition constant (Ki) in test [2] worked out at 5.5 µM; in [5], 23 µM; in test [9] it was 30 µM; in [11] it was 18 µM. The IC50 in test [7] was 2.9 µM; in test [8], 33 µM. The inhibition result in [12] was “Dose-dependent effect”.
For `Oc1cc2c(cc1O)[C@]13CCCC[C@H]1CCN3CC2` (relative stereo), the Ki in [2] was 7.3 µM; in test [5], 19 µM; in test [9] it was 30 µM; in [11], 1.5 µM. Moreover, the half-inhibitory concentration (IC50) in test [7] was 0.58 µM; in [8], 50 µM. Further, in [12], the inhibition result is “Dose-dependent effect”.
Turning to `COc1cc2c(cc1O)CCN1CC=C3C=C[C@H](OC)C[C@]321` [ERYSODINE], affinity in test [14] was put at a Ki of 7.5 µM.
In the case of `COc1cc2c(cc1OC)[C@]13C[C@@H](OC)C=CC1=CCN3CC2` [ERYSOTRINE], the Ki in test [15] worked out at 0.6 µM.

These data come from ChEMBL document CHEMBL3233008, “Design, synthesis, and biological evaluation of Erythrina alkaloid analogues as neuronal nicotinic acetylcholine receptor antagonists” (J Med Chem, 2013).
